# mABHD4 FP = inhibits mouse alpha/beta hydrolase domain 4; AID 720543; Q8VD66; inhibition, % at 8.92 µM; 370,000 tested, 0.54% active; purified mABHD4, FP-Rh probe fluorescence polarization;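 active = inhibition exceeding the mean over every tested compound plus 3 SD, cut at about 30% in these data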;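 also: 0% = plate median of compound wells and 100% = S159A mutant with DMSO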
#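 Assay system: mABHD4 protein; medium: HEPES pH 7.0, NaCl, Pluronic buffer; dosing: 8.92 µM, single dose; schedule: 45 min + 60 min at 25 °C; signal: FP readout, ex 525 nm / em 598 nm; read-out: normalized percent inhibition of probe labeling; repeats: single replicate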
# HTRA1 inh = blocks human HTRA1 serine peptidase | Q92743 | recombinant HTRA1, FP-rhodamine activity-based probe, fluorescence polarization | inhibition, % at 5.96 µM | 340,000 tested, 0.5% active; in the data active = inhibition above about 36%;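 also: 0% = enzyme with DMSO and 100% = wells lacking enzyme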
# Tn7 DDE FP = disrupts Tn7 cyclic peptide binding to fibrin D-Dimer-E complex; 370,000 tested, 0.13% active; AID 720508; inhibition, % at 8.3 µM; FP displacement of FITC-Tn7 peptide from fibrin DD(E); 0% = median of compound wells per plate; P02675;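 active = inhibition above the mean of compounds falling within the control limits plus 3 SD of them, cut at about 14% in these data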;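 also: 0% = plate median of compound wells and 100% = 10 µM Aha-Tn7 peptide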
# Target sequence (P02675 whole entry, looked up): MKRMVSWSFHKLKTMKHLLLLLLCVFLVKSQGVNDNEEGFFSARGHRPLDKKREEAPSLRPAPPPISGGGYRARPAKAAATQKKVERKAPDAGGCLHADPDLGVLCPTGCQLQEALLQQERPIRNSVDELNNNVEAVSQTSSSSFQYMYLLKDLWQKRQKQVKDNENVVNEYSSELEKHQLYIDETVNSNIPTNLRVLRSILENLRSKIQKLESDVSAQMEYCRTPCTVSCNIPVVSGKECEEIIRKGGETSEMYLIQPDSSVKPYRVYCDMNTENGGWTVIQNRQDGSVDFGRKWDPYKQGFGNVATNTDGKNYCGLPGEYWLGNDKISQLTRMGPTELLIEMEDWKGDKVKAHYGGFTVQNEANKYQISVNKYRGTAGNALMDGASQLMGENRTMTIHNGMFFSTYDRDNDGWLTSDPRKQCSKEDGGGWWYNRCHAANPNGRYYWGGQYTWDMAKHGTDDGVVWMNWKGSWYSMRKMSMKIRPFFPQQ
#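 system = human fibrin DD(E) protein | quantity = DD(E) 2 µM final | medium = Tris/NaCl/CaCl2 buffer, pH 7.8 | also added = labelled Tn7 tracer, 0.1 µM | compound dosing = single point at 8.3 µM | timing = compound with protein 10 min, then 3 h after probe, room temperature | signal = FP measurement | benchmarks = Aha-Tn7 high control | repeats = one replicate per compound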
# SIAE primary = inhibitors of human sialic acid acetylesterase SIAE; AID 1053197; Q9HAT2; 370,000 tested, 0.69% active; SIAE FP-Rh probe binding, fluorescence polarization; inhibition, % at 9.66 µM;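 active = inhibition above a cutoff: mean of compounds within the control limits plus 3 SD of those, cut at about 17% in these data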;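 also: 0% = plate median of compound wells and 100% = probe without SIAE protein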
# Tn6 DDE FP = inhibitors of Tn6 peptide binding to human fibrin DD(E). AID 720509. Fibrin DD(E) TRITC-Tn6 fluorescence polarization displacement. inhibition, % at 8.3 µM. 370,000 tested, 0.21% active. P02675;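 active = inhibition above a per-campaign cutoff: mean of compounds within control limits plus 3 SD, cut at about 15% in these data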;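 also: 0% = median of all compound wells on the plate and 100% = blocking peptide control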
# TCR-CD3 inh = human TCR-CD3 binding inhibition | TAMRA-labeled TCR probe fluorescence, biochemical | inhibition, % at 9.4 µM | 360,000 tested, 0.37% active;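 also: recombinant mutant TCR 2C K166C tagged with TAMRA read by polarization; 0% = receptor in buffer alone and 100% = receptor with positive control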
# HTRA1 inh conf = confirmation of human HTRA1 inhibitors. inhibition, % at 5.96 µM. recombinant HTRA1, FP-rhodamine activity-based probe, fluorescence polarization. AID 540248. shares compounds with HTRA1 inh. 1,600 tested, 66% active;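 active = mean inhibition over three repeats above a set limit taken from the earlier primary screen, cut at about 37% in these data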;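 also: 0% = HTRA1 with DMSO and 100% = wells lacking HTRA1; inhibitors block probe binding so polarization drops and inhibition rises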
# BSA TAMRA ctr = counter-screen for TCR-CD3 interaction inhibitors: BSA probe; inhibition, % at 9.4 µM; TAMRA-labeled BSA probe fluorescence counterscreen; 1,200 tested, 10% active; shares compounds with TCR-CD3 inh; in the data active = inhibition above about 23%;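 also: 0% = buffer low control and 100% = reference high control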
# TCR-CD3 conf = confirmation of human TCR-CD3 interaction inhibitors; TAMRA-labeled TCR probe fluorescence binding assay; shares compounds with TCR-CD3 inh; inhibition, % at 9.4 µM; 1,200 tested, 48% active
# mABHD4 conf = confirmation of mouse ABHD4 inhibitors; shares compounds with mABHD4 FP; purified mABHD4, FP-Rh probe fluorescence polarization; inhibition, % at 8.92 µM; 1,800 tested, 55% active;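 active = mean inhibition across replicates above the hit cutoff set in the primary screen, cut at about 30% in these data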;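 also: 0% = wild-type ABHD4 with DMSO and 100% = catalytically dead S159A mutant with DMSO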
# Active calls of the source: *; x = no result given; + = active, no number. The list is not random: actives were taken first. Their share in the collection is about 1.8%. Rule as the data show it, unless noted: active = inhibition above about 19%; inactive = the rest.
SMILES,mABHD4 FP,HTRA1 inh,Tn7 DDE FP,SIAE primary,Tn6 DDE FP,TCR-CD3 inh,HTRA1 inh conf,mABHD4 conf,others
Cc1ccc(O)c(CP(=O)(c2ccccc2)c2ccccc2)c1,-2.2,-3.4,-4.1,8.2,2.1,4.2,x,x,
O=C(COc1cc(Cl)ccc1Cl)N1CCNC1=O,0.2,-1.3,-5.0,2.2,0.8,-1.9,x,x,
CCc1sc(C(=O)N2CCN(C(=O)c3ccccc3)CC2)cc1C,9.1,-2.6,-0.6,1.4,-0.6,2.0,x,x,
NNC(=O)c1cc(O)c(O)c(O)c1,36.2*,79.2*,2.1,5.6,-5.9,56.7*,20.8,5.7,
COc1ccccc1N(CC(=O)Nc1ccc2c(c1)OCCO2)S(=O)(=O)c1ccc(C)cc1,6.8,-17.9,-6.7,0.5,-8.3,-6.5,x,x,
CCC(CC)C1C(C#N)=C(N)Oc2cc(C)oc(=O)c21 (stereo not drawn),-9.2,0.8,-1.7,-1.0,8.6,9.1,x,x,
COc1ccc(CN2C(=O)c3cccnc3C2Nc2ccc(OC)c(Cl)c2)cc1 (stereo not drawn),-1.7,-2.7,0.2,3.0,1.3,6.2,x,x,
Cc1ccc(C(=O)NCC(C)NC(=O)c2ccc(C)c(C)c2)cc1C (stereo not drawn),0.5,4.3,-8.4,3.7,8.9,-8.1,x,x,
O=C(Nc1cccc2c1CCCC2)c1ccccc1Br,-2.4,-0.2,3.5,-2.1,4.1,-10.1,x,x,
Cc1cc(NC2=CC(=O)C(=O)c3ccccc32)no1,22.1,11.2,4.3,7.6,5.0,0.3,x,x,
CCC(CC)C(=O)c1c[nH]c(C(=O)NCc2ccccc2OC)c1,1.8,-8.0,2.6,4.6,-9.4,-1.2,x,x,
O=S(=O)(c1ccc2nc(-c3ccco3)c(-c3ccco3)nc2c1)N1CCOCC1,56.1*,40.9*,2.3,4.0,-17.4,15.8,9.0,28.9,
O=C(O)CCNc1ccc(NCCC(=O)O)c2c1C(=O)c1ccccc1C2=O,56.1*,44.4*,6.6,12.8,11.5,28.0*,58.6*,65.4*,BSA TAMRA ctr=12.7;TCR-CD3 conf=41.5*
Cc1ccc(/C=N/NC(=O)Cc2ccc(Cl)cc2)s1,-9.8,-9.5,3.8,1.9,-3.9,7.1,x,x,
C=CCOc1c(Cl)cc(CNc2ccc(N(C)C)cc2)cc1OC,39.6*,48.1*,-1.9,11.3,10.8,7.5,7.4,45.2*,
CCCCCCCCCCCCCCCC[n+]1cccc2ccccc21,37.3*,64.0*,-4.7,2.2,-3.6,4.6,71.0*,53.6*,
COc1cc(/C=C2\CC/C(=C\c3cc(OC)c(O)c(OC)c3)C2=O)cc(OC)c1O,19.9,46.3*,4.1,-42.7,-28.8,37.6*,55.3*,x,BSA TAMRA ctr=-26.2;TCR-CD3 conf=41.0*
O=C(O)c1cc(=O)c2c(Cl)cc(Cl)cc2[nH]1,-1.0,-3.3,-8.2,-1.8,-2.8,6.3,x,x,
O=C(NCc1ccco1)c1ccc2c(c1)OCCO2,3.3,-2.8,-8.0,4.3,-4.5,-2.5,x,x,
COc1ccc(NC(=O)N(C)C[C@@H]2OCc3cn(nn3)CCCC(=O)N([C@H](C)CO)C[C@H]2C)cc1,11.2,4.0,1.9,9.6,1.7,31.9*,x,x,BSA TAMRA ctr=2.3;TCR-CD3 conf=1.3
O=C1O[C@@H](c2ccc(O)cc2)Cc2cccc(O)c21,0.6,0.6,-3.8,0.3,-1.8,0.4,x,x,
O=C(NCC(c1ccco1)N1CCCC1)c1cc2ccccc2s1 (stereo not drawn),-0.1,-12.0,4.2,-3.5,-4.4,1.4,x,x,
COc1ccc(OC)c(NC(=O)CSc2nncc3ccc(OC)c(OC)c23)c1,42.7*,44.3*,4.7,11.4,9.4,11.0,1.9,32.0*,
Oc1ccc(C2C[C@H]3CC[C@@H]2C3)cc1O (stereo partly drawn),30.4*,50.5*,-3.3,7.1,4.8,-0.7,75.6*,18.4,
Nc1ccc2ccccc2c1N=Nc1ccccc1,39.0*,59.3*,1.5,11.5,-1.4,0.7,53.1*,38.6*,
SMILES,mABHD4 FP,HTRA1 inh,Tn7 DDE FP,SIAE primary,Tn6 DDE FP,TCR-CD3 inh,HTRA1 inh conf,mABHD4 conf,others
Cc1ccc(S(=O)(=O)Oc2ccccc2/C=N/NC(N)=S)cc1,2.7,-3.7,0.3,0.7,5.3,0.3,x,x,
Oc1ccc(-c2csc(-c3ccccc3)n2)cc1O,31.4*,59.2*,-9.8,8.4,2.3,-6.8,48.4*,31.2*,
CCN(CC)c1ccc(/C=N/N(c2ccccc2)c2ccccc2)c(O)c1,5.2,23.0,-1.6,2.9,7.4,-6.3,x,x,
CC1(C)CNc2cc(N)ccc2S1,37.9*,72.0*,-2.6,5.9,-2.2,0.3,13.3,40.3*,
O=c1oc(-c2ccc(O)c(O)c2)cc2cccc(O)c12,34.8*,62.2*,-0.6,4.6,0.8,11.0,67.7*,33.6*,
Cc1ccc(NC(=O)Cc2ccc(OC(F)F)cc2)c(S(=O)(=O)N2CCOCC2)c1,4.8,x,-1.9,-1.2,3.2,x,x,x,
COc1ccc2[nH]c(C)c(CCNC(=S)Nc3ccccc3C)c2c1,-1.0,-0.5,-3.5,3.4,4.4,-2.0,x,x,
Oc1ccc(/C=N/N(c2ccccc2)c2ccccc2)cc1O,41.8*,56.6*,9.0,2.2,-0.8,1.2,97.4*,27.4,
Cc1cc(=O)c2c(o1)C(=O)c1occc1C2=O,57.8*,46.0*,-0.3,4.9,2.0,8.5,14.7,60.5*,
C#CCN(Cc1ccco1)C(=O)c1nnc2c3ccccc3n(S(=O)(=O)c3ccccc3)c2n1,-3.3,x,-3.9,-12.2,-3.4,-1.9,x,x,
Cc1[nH]c2ccccc2c1CC(=O)Nc1ccc(Nc2cccnc2)c(-c2ccc(F)c(F)c2)c1,26.6,x,3.3,16.6,-7.6,3.7,x,x,
C=CCn1c(SCC(=O)c2ccc(O)c(O)c2)nnc1-c1ccccc1OC,29.5*,58.6*,-0.4,4.3,2.2,5.1,48.9*,9.6,
Clc1cccc(Cl)c1C1Nc2cccc3cccc(c23)N1,71.6*,70.5*,-0.9,15.7,-1.3,5.6,26.0,48.0*,
Cn1c(=O)c2c(-c3ccc(C(C)(C)C)cc3)n(CC3CCCO3)cc2n(C)c1=O (stereo not drawn),-4.8,3.0,-1.9,2.8,2.0,2.8,x,x,

# Screening results (PubChem BioAssay)
